Data as given in ChEMBL document CHEMBL1150419, “Structure-activity relationships of a peptide inhibitor of the human FcRn:human IgG interaction” (Bioorg Med Chem, 2008).
Bridge positions count the residues as written; N and C are the ends. Peptide text beside a SMILES is read from it.

Key:
[1] = molecular target: T1, IgG receptor FcRn large subunit p51 (Homo sapiens, UniProt P55899); assay: Binding affinity to human FcRn at pH 7.4 by surface plasmon resonance assay
Procedure, shortened: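 Soluble human FcRn coupled to the dextran surface of a CM5 chip; peptide dilutions flowed over the chip. Equilibrium response at each dilution plotted against concentration, and Kd fitted with a steady-state affinity model.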

[2] = molecular target: T1, IgG receptor FcRn large subunit p51; assay: Binding affinity to human FcRn at pH 6 by surface plasmon resonance assay
Procedure, shortened: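 Soluble human FcRn coupled to the dextran surface of a CM5 chip; peptide dilutions flowed over the chip. The equilibrium response at each dilution was plotted against concentration and fitted to a steady-state affinity model to give Kd.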

[3] = molecular target: T1, IgG receptor FcRn large subunit p51; assay: Inhibition of human IgG binding to soluble human FcRn by ELISA
Procedure, shortened: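 Biotinylated soluble human FcRn immobilized on neutravidin plates, incubated with hIgG (3 nM, constant) and peptide at varying concentrations for 2 h at 37 °C. After washing, bound hIgG detected with peroxidase-conjugated hIgG-specific Fab fragments.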

[4] = Stability in presence of subtilisin assessed as intact peptide after 1 hr; type: ADME; settings: subtilisin (protease solution); read-out: Stability
Procedure, shortened: (§1)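 Peptide dissolved in PBS at 0.3 mg/mL and treated with a 470-fold molar excess of Subtilisin Carlsberg. The fraction of intact peptide remaining was recorded.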

[5] = Stability in presence of subtilisin assessed as intact peptide after 18 hrs; type: ADME; settings: subtilisin (protease solution); read-out: Stability; procedure, shortened: as §1

T1 sequence (P55899 whole entry): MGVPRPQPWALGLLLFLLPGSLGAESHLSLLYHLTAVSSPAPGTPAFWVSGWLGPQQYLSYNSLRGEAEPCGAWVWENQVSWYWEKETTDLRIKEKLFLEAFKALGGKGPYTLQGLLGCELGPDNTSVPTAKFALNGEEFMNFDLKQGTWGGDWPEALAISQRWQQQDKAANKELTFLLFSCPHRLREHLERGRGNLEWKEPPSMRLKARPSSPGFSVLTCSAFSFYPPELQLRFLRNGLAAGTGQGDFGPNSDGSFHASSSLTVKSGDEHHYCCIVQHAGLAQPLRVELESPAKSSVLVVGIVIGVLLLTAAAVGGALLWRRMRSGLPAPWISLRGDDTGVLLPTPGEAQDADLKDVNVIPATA

Row | SMILES | Kd [1] | Kd [2] | IC50 [3] | remaining at 1 h [4] | remaining at 18 h [5]
1 | CC(C)C[C@@H](C(=O)N[C@@H](Cc1ccc(O)cc1)C(=O)N1CCC[C@H]1C(=O)N[C@@H](CS)C(=O)O)N(C)C(=O)CN(C)C(=O)CNC(=O)[C@H](Cc1ccccc1)NC(=O)[C@H](Cc1ccsc1)NC(=O)CNC(=O)[C@@H](NC(=O)[C@@H](NC(=O)[C@H](Cc1ccccc1)NC(=O)[C@@H](N)CCCN=C(N)N)C(C)(C)S)[C@@H](C)O | 3 µM | 2 µM | 45 µM | – | –
2 | CC(C)C[C@@H](C(=O)N[C@@H](Cc1ccc(O)cc1)C(=O)N1CCC[C@H]1C(=O)N[C@@H](CS)C(=O)O)N(C)C(=O)CN(C)C(=O)CNC(=O)[C@H](Cc1ccccc1)NC(=O)[C@H](Cc1cccnc1)NC(=O)CNC(=O)[C@@H](NC(=O)[C@@H](NC(=O)[C@H](Cc1ccccc1)NC(=O)[C@@H](N)CCCNC(=N)N)C(C)(C)S)[C@@H](C)O | 0.26 µM | 0.064 µM | – | – | –
3 | CC(C)C[C@@H](C(=O)N[C@@H](Cc1ccc(O)cc1)C(=O)N1CCC[C@H]1C(=O)N[C@@H](CS)C(=O)O)N(C)C(=O)CN(C)C(=O)CNC(=O)[C@H](Cc1ccccc1)NC(=O)[C@H](Cc1ccncc1)NC(=O)CNC(=O)[C@@H](NC(=O)[C@@H](NC(=O)[C@H](Cc1ccccc1)NC(=O)[C@@H](N)CCCNC(=N)N)C(C)(C)S)[C@@H](C)O | 0.28 µM | 0.067 µM | 1.3 µM | – | –
4 | CC(C)C[C@@H](C(=O)N[C@@H](Cc1ccc(O)cc1)C(=O)N1CCC[C@H]1C(=O)N[C@@H](CS)C(=O)O)N(C)C(=O)CN(C)C(=O)CNC(=O)[C@H](Cc1ccccc1)NC(=O)[C@H](CCCN)NC(=O)CNC(=O)[C@@H](NC(=O)[C@@H](NC(=O)[C@H](Cc1ccccc1)NC(=O)[C@@H](N)CCCNC(=N)N)C(C)(C)S)[C@@H](C)O | 1.2 µM | 1.3 µM | 12 µM | – | –
5 | CC(C)C[C@@H](C(=O)N[C@@H](Cc1ccc(O)cc1)C(=O)N1CCC[C@H]1C(=O)N[C@@H](CS)C(=O)O)N(C)C(=O)CNC(=O)[C@@H](C)NC(=O)[C@H](Cc1ccccc1)NC(=O)[C@H](Cc1cnc[nH]1)NC(=O)CNC(=O)[C@@H](C)N(C)C(=O)[C@@H](NC(=O)[C@H](Cc1ccccc1)NC(=O)[C@@H](N)CCCNC(=N)N)C(C)(C)S | – | – | 8 µM | 100% | 95%
6 | CC(C)C[C@H](NC(=O)CNC(=O)CNC(=O)[C@H](Cc1ccccc1)NC(=O)[C@H](Cc1cnc[nH]1)NC(=O)CNC(=O)[C@@H](NC(=O)[C@@H](NC(=O)[C@H](Cc1ccccc1)NC(=O)[C@H](CCCNC(=N)N)NC(=O)[C@@H](N)CCC(N)=O)C(C)(C)S)[C@@H](C)O)C(=O)N[C@@H](Cc1ccc(O)cc1)C(=O)N1CCC[C@H]1C(=O)N[C@@H](CS)C(=O)N[C@@H](CC(N)=O)C(=O)NCC(=O)N1CCC[C@H]1C(=O)O | – | 0.25 µM | 2 µM | 5% | 0%
7 | CC(C)C[C@@H]1NC(=O)CNC(=O)CNC(=O)[C@H](Cc2ccccc2)NC(=O)[C@H](Cc2cnc[nH]2)NC(=O)CNC(=O)[C@H]([C@@H](C)O)NC(=O)[C@@H](NC(=O)[C@H](Cc2ccccc2)NC(=O)[C@H](CCCN=C(N)N)NC(=O)[C@@H](N)CCC(N)=O)CSSC[C@@H](C(=O)N[C@@H](CC(N)=O)C(=O)NCC(=O)N2CCC[C@H]2C(=O)O)NC(=O)[C@@H]2CCCN2C(=O)[C@H](Cc2ccc(O)cc2)NC1=O | 45 µM | 5.7 µM | 36 µM | – | –
8 | CC(C)C[C@@H](C(=O)N[C@@H](Cc1ccc(O)cc1)C(=O)N1CCC[C@H]1C(=O)N[C@@H](CS)C(=O)O)N(C)C(=O)CN(C)C(=O)CNC(=O)[C@H](Cc1ccccc1)NC(=O)[C@H](CCCNC(=N)N)NC(=O)CNC(=O)[C@@H](NC(=O)[C@@H](NC(=O)[C@H](Cc1ccccc1)NC(=O)[C@@H](N)CCCNC(=N)N)C(C)(C)S)[C@@H](C)O | 0.5 µM | 0.5 µM | 5.5 µM | – | –
9 | CC(C)C[C@@H](C(=O)N[C@@H](Cc1ccc(O)cc1)C(=O)N1CCC[C@H]1C(=O)N[C@@H](CS)C(=O)O)N(C)C(=O)CN(C)C(=O)CNC(=O)[C@H](Cc1ccccc1)NC(=O)[C@H](CCCCN)NC(=O)CNC(=O)[C@@H](NC(=O)[C@@H](NC(=O)[C@H](Cc1ccccc1)NC(=O)[C@@H](N)CCCN=C(N)N)C(C)(C)S)[C@@H](C)O | 1.1 µM | 1.3 µM | 40 µM | – | –
10 | C[C@@H](O)[C@H](NC(=O)[C@@H](NC(=O)[C@H](Cc1ccccc1)NC(=O)[C@H](CCCN=C(N)N)NC(=O)[C@@H](N)CCC(N)=O)C(C)(C)S)C(=O)NCC(=O)N[C@@H](Cc1cnc[nH]1)C(=O)N[C@@H](Cc1ccccc1)C(=O)N[C@H](Cc1ccccc1)C(=O)NCC(=O)N1CCC[C@H]1C(=O)N[C@@H](Cc1ccc(O)cc1)C(=O)N1CCC[C@H]1C(=O)N[C@@H](CS)C(=O)N[C@@H](CC(N)=O)C(=O)NCC(=O)N1CCC[C@H]1C(=O)O | – | 18.3 µM | 39 µM | 5% | 0%
11 | CC(C)C[C@@H](C(=O)N[C@@H](Cc1ccc(O)cc1)C(=O)N1CCC[C@H]1C(=O)N[C@@H](CS)C(=O)O)N(C)C(=O)CN(C)C(=O)CNC(=O)[C@H](Cc1ccccc1)NC(=O)[C@H](CC1CCNCC1)NC(=O)CNC(=O)[C@@H](NC(=O)[C@@H](NC(=O)[C@H](Cc1ccccc1)NC(=O)[C@@H](N)CCCNC(=N)N)C(C)(C)S)[C@@H](C)O | 6.4 µM | 5.2 µM | 85 µM | – | –
12 | CC[C@H](C)[C@@H]1NC(=O)CNC(=O)CNC(=O)[C@H](Cc2ccccc2)NC(=O)[C@H](Cc2cnc[nH]2)NC(=O)CNC(=O)[C@H]([C@@H](C)O)NC(=O)[C@H](C(C)C)NC(=O)[C@@H](NC(=O)CNC(=O)CNC(=O)CN)CSSC[C@@H](C(=O)N[C@@H](CC(N)=O)C(=O)N[C@@H](Cc2ccc(O)cc2)C(=O)N[C@@H](CCC(N)=O)C(=O)O)NC(=O)[C@H](Cc2ccc(O)cc2)NC1=O (H-GGGCVTGHFGGIYCNYQ-OH; disulfide 4-14) | 35 µM | 5.2 µM | 33 µM | – | –
13 | CC[C@H](C)[C@H](NC(=O)[C@@H](NC(=O)[C@@H](N)CCCCN)[C@@H](C)CC)C(=O)N[C@H]1CSSC[C@@H](C(=O)N[C@@H](CCC(N)=O)C(=O)NCC(=O)N[C@@H](CCCCN)C(=O)O)NC(=O)[C@H](Cc2ccc(O)cc2)NC(=O)[C@H](CCSC)NC(=O)CNC(=O)CNC(=O)[C@H](Cc2ccccc2)NC(=O)[C@H](Cc2cnc[nH]2)NC(=O)CNC(=O)[C@@H]2CCCN2C(=O)[C@H](CO)NC1=O (H-KIICSPGHFGGMYCQGK-OH; disulfide 4-14) | 78 µM | 22 µM | 64 µM | – | –
14 | CC[C@H](C)[C@@H]1NC(=O)CNC(=O)[C@H](CC(=O)O)NC(=O)[C@H]([C@@H](C)CC)NC(=O)[C@H](Cc2cnc[nH]2)NC(=O)CNC(=O)[C@H](CCC(=O)O)NC(=O)[C@H]([C@@H](C)CC)NC(=O)[C@@H](NC(=O)[C@H](Cc2ccc(O)cc2)NC(=O)[C@H](CO)NC(=O)[C@@H]2CCCN2)CSSC[C@@H](C(=O)N[C@@H](Cc2ccccc2)C(=O)N[C@@H](CC(N)=O)C(=O)N[C@@H](C)C(=O)O)NC(=O)[C@H](Cc2ccc(O)cc2)NC1=O (H-PSYCIEGHIDGIYCFNA-OH; disulfide 4-14) | 76 µM | 8.8 µM | 49 µM | – | –
